NR2E3 ag-1: NR2E3 agonists in two-hybrid cells, primary screen, cell-based, luminescence, CHO-S, Gal4-NCOR/VP16-NR2E3; inhibition of corepressor binding, % at 3.98 µM; Photoreceptor-specific nuclear receptor (Homo sapiens), Q9Y5X4; luciferase; 360,000 compounds, 0.35% hits;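 active = inhibition above the mean of all tested compounds plus 3 SD, cut at about 70% in these data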;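 note: 0% = DMSO with NR2E3 transfected cells and 100% = cells lacking NR2E3 construct; higher means lower luciferase signal from less NR2E3 corepressor binding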
Target sequence (Q9Y5X4 whole entry, looked up, the tested form may be a part): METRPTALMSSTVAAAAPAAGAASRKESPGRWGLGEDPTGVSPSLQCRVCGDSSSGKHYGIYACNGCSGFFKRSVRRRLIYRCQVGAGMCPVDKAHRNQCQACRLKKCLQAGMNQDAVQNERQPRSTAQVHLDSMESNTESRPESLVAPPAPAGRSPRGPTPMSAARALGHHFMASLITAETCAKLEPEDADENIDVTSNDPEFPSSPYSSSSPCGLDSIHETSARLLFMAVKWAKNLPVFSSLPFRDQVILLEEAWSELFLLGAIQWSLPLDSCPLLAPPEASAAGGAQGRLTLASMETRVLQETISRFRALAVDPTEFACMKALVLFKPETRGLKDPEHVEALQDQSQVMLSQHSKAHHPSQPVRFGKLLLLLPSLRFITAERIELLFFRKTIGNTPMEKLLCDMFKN
PG9 binder: binders of HIV-1 gp120 antibody PG9, primary screen, biochemical, TR-FRET. TR-FRET gp120-PG9 antibody binding. HIV-1 gp120 / PG9 antibody interaction. inhibition, % at 6.7 µM. 360,000 compounds, 0.43% hits; in the data active = inhibition above about 8.5%
NR2E3 ag-2: inhibitors of NR2E3-RetCOR corepressor binding, primary screen, NR2E3 agonist project, biochemical, TR-FRET, GST-NR2E3, biotin-RetCOR; 1536-well; inhibition of corepressor binding, % at 4.78 µM; 320,000 compounds, 0.12% hits;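 active = percent inhibition above the cutoff of mean plus 3 SD of all tested compounds, set per screening campaign, cut at about 20% in these data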;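 note: 0% = DMSO wells and 100% = biotin wells as full block of FRET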
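Format: 1536-well format; test system: GST-NR2E3 and biotin-RetCOR proteins; read-out basis: percent inhibition of TR-FRET ratio; timing: 5 h incubation at 4 °C; detection: time-resolved FRET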
Rev-erbA mod: modulators of Rev-erb alpha DNA binding, primary screen, biochemical, FITC-DNA, fluorescence polarization, uHTS; Nuclear receptor subfamily 1 group D member 1 (Homo sapiens), P20393; Rev-erbα–FITC-DNA binding, 90 min; activity, % at 10 µM; 370,000 compounds, 0.79% hits; AID 1259318, 2017;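 active = activity above about 14%, limit read from the data; passing the limit was not always enough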;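 note: 0% = DMSO wells with 35 nM protein and 100% = DMSO wells with 750 nM protein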
NR2E3 ag conf: NR2E3 agonist confirmation in cells, cell-based, luminescence, CHO-S two-hybrid; shares compounds with NR2E3 ag-1; CHO-S mammalian two-hybrid NR2E3-NCOR, luciferase luminescence; inhibition, % at 3.98 µM; 2,300 compounds, 51% hits;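 active = average inhibition above a cutoff equal to the mean inhibition of all tested compounds plus one SD, cut at about 70% in these data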;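 note: 0% = DMSO in NR2E3 cells and 100% = DMSO in cells lacking NR2E3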
VP16 counter: GAL4-VP16 reporter modulators, confirmation, counter-screen for NR2E3 agonist project, cell-based, luminescence, CHO-S, high throughput. shares compounds with NR2E3 ag-1. CHO-S GAL4-VP16 luciferase reporter. inhibition, % at 3.98 µM. 2,300 compounds, 29% hits. AID 624379, 2012;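 active = mean inhibition above a cutoff equal to the average over all tested compounds plus one standard deviation, cut at about 70% in these data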;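 note: luciferase from a UAS reporter driven by GAL4-VP16 transactivation; 0% = DMSO with VP16-transfected cells and 100% = DMSO with cells lacking VP16; higher means less reporter light so more repression of VP16 activity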
Active calls of the source: *; · = no result shown. Most compounds without a hit are left out; they make up all but 1.4% or so of the library.

SMILES	NR2E3 ag-1	PG9 binder	NR2E3 ag-2	Rev-erbA mod	NR2E3 ag conf	VP16 counter
CCCC1CCC2(CCC(=O)N2CCO)CC1 (stereo unspecified)	·	·	·	4.2	·	·
CC1Cc2cc(S(=O)(=O)N3CCC(C(=O)N4CCN(c5ccccc5F)CC4)CC3)ccc2N1C(=O)C1CC1 (stereo unspecified)	73.9*	-1.3	0.4	5.2	46.2	45.5
COc1ccc(-c2ocnc2C(=O)NCc2nn(-c3ccccc3)nc2C)cc1	56.3	1.6	1.6	3.4	87.4*	72.3*
O=S(=O)(c1ccccc1C(F)(F)F)N1CCN(c2ncnc3sccc23)CC1	59.7	-0.4	·	-5.2	67.1	51.0
c1ccc(CC2CCN(c3ncnc4sccc34)CC2)cc1	80.2*	-0.2	·	0.4	97.2*	82.6*
Cc1cc(-c2ccc(C)c(S(=O)(=O)NCCCN3CCN(c4ccccc4F)CC3)c2)on1	61.7	-1.0	3.8	-3.3	76.4*	68.0
COc1ccc2cc(-c3cccc4[nH]cc(C)c34)ccc2c1	·	·	·	9.2	·	·
COc1ccccc1C(=O)N1CCN(CCNC(=O)C(=O)Nc2ccc(Br)c(C)c2)CC1	49.4	-0.9	8.1	-4.5	39.0	35.7
COc1cc(/C=N/Nc2nc(Nc3ccc(C)cc3)nc(-n3nc(C)cc3C)n2)cc(OC)c1OC	58.9	-0.8	-0.8	2.1	17.5	-17.6
COc1ccc(C(=O)OCCCN(C)C2CN(Cc3cn(Cc4ccc([N+](=O)[O-])cc4)nn3)S(=O)(=O)C2)cc1OC (stereo unspecified)	·	·	·	-0.4	·	·
N#C/C(=C\c1ccc(Sc2ccc(Cl)cc2)o1)c1nc2ccccc2[nH]1	-56.5	-0.7	1.2	3.3	·	·
N#Cc1c(Cl)nc(-c2ccncc2)nc1-c1ccccc1	-24.4	0.8	2.9	5.6	·	·
CC(C)C[C@@H](CO)N1Cc2nnn(Cc3ccccc3)c2-c2ccccc2S1(=O)=O	·	·	·	2.2	·	·
CN(CCOc1ccc(Cl)cc1)C(=O)c1cccc(S(=O)(=O)N2CCN(c3ccc(F)cc3)CC2)c1	95.8*	·	·	·	94.3*	81.8*
COC(=O)[C@@]12CCCCC3=C1N(CCC3)C(=O)[C@H]2CC(=O)NCc1cccs1	·	·	·	-2.3	·	·
CCN(CC)c1ccc(C(=O)NNC(=O)CCNC(=O)c2ccccc2)cc1	10.5	-0.5	4.3	-4.3	·	·
NC(=O)C1=CN([C@@H]2O[C@H](COP(=O)(O)OP(=O)(O)OC[C@H]3O[C@@H](n4cnc5c(N)ncnc54)[C@H](O)[C@@H]3O)[C@@H](O)[C@H]2O)C=CC1	·	·	·	-0.7	·	·
COc1ccc(NC2c3ccccc3C(=O)N2Cc2ccccc2Cl)cc1OC (stereo unspecified)	69.2	-2.1	-0.8	0.0	71.2*	-7.8
CN(CC#Cc1ccccc1)C(N)=NC(=O)/C=C/c1ccccc1	·	·	·	3.7	·	·
COc1cccc(OCC(C)CN2CCC(C(O)(c3ccccc3)c3ccccc3)CC2)c1 (stereo unspecified)	·	·	·	10.7	·	·
CC(=O)c1cc(-c2ccc3[nH]ccc3c2)c(=O)n2c1CCC2	·	·	·	-1.8	·	·
O=C(Cc1ccc(-c2ccccc2)cc1)NNC(=S)NCc1ccco1	53.9	-0.7	0.7	1.8	88.6*	59.0
COc1ccc(-c2nnc3ccc(SCC(=O)Nc4nccs4)nn23)cc1OC	-12.6	-0.5	-1.4	2.2	·	·
COC(=O)[C@@]12CCCCC3=C1N(CCC3)C(=O)[C@H]2CC(=O)N1CCC(c2ccccc2)CC1	·	·	·	14.8	·	·
CNC(=O)c1ccsc1NC(=O)c1ccc(S(=O)(=O)N2CCCc3ccccc32)cc1	-6.8	0.9	0.3	-3.4	·	·
SMILES	NR2E3 ag-1	PG9 binder	NR2E3 ag-2	Rev-erbA mod	NR2E3 ag conf	VP16 counter
O=C(CCCN1C(=O)S/C(=C\C=C\c2ccccc2)C1=O)Nc1ccc(O)cc1	49.4	-2.5	0.2	4.5	-0.4	58.1
CC(=O)c1c(C)[nH]c(C(=O)COc2cc(C)ccc2C(C)C)c1C	85.2*	-0.4	-1.3	-2.7	91.3*	78.8*
Cc1ccc(C(=O)Nc2ccc(CC(=O)O)cc2)o1	-9.9	1.5	-2.0	-3.0	·	·
O=C(Nc1ccc(Br)c(C(F)(F)F)c1)[C@@H]1CC=C[C@@H]2CCN(CC3CC3)C(=O)[C@@H]21	·	·	·	-1.5	·	·
C=CCn1c(O)c(N=NC(=S)Nc2cccc(C)c2)c2ccccc21	79.8*	0.2	-4.2	3.1	27.6	42.3
CCC(C)(C)C(=O)O[C@H]1C[C@@H](C)C=C2C=C[C@H](C)[C@H](CC[C@@H]3C[C@@H](O)CC(=O)O3)[C@H]21	55.9	-2.2	-0.3	3.6	85.7*	27.1
CC(C(=O)N1CCN(c2ccc(Cl)cc2)CC1)c1ncc(C(F)(F)F)cc1Cl (stereo unspecified)	80.7*	0.1	9.7	-2.5	76.0*	51.5
Cc1ccc(C)c(NC(=S)N2CCN(c3cccc(C(F)(F)F)c3)CC2)c1	6.8	-3.4	1.6	2.3	·	·
COC(=O)C1CN(Cc2ccc(F)cc2)CCS(=O)(=O)N1Cc1cn(Cc2ccc(C)cc2)nn1 (stereo unspecified)	·	·	·	0.1	·	·
CCc1nnc(NC(=O)c2ccc(S(=O)(=O)N3CCCc4ccccc43)cc2)o1	53.7	1.4	-1.4	9.0	88.4*	43.8
CCCCC(=O)N[C@H]1CC[C@@]23CCCN2C(=O)CCC[C@H]3[C@H]1CCC	·	·	·	-8.0	·	·
CCn1cc(CN(C)S(=O)(=O)c2ccc3ccccc3c2)c(C)n1	66.2	1.2	1.5	0.6	87.8*	70.8*
COc1ccc(OC)c(S(=O)(=O)N2CCCC(C(=O)N3CCN(Cc4ccccc4)CC3)C2)c1 (stereo unspecified)	·	·	·	4.9	·	·
O=C(c1cccc(S(=O)(=O)N2CCN(c3ccc(F)cc3)CC2)c1)N1CCCC(C(F)(F)F)C1 (stereo unspecified)	88.8*	1.7	-4.1	-0.2	97.3*	82.3*
Cc1ccc(S(=O)(=O)N2C[C@H]3N(C(=O)OC(C)C)N(C(=O)OC(C)C)C[C@H](OC(=O)NCc4ccccc4)[C@@]3(O)C2)cc1	-29.2	1.5	·	2.1	·	·
COC(=O)c1ccc(/C=C2/SC(=S)N(CCCC(=O)Nc3ccc(O)cc3)C2=O)cc1	2.6	1.6	6.3	-1.9	·	·
COc1ccc(CCNC(=O)CNC(=O)c2nn(-c3ccc(OC)c(OC)c3)c(=O)c3ccccc23)cc1OC	-2.3	1.3	-2.8	-1.9	·	·
COc1ccc(CCNc2ncnc3sc(C)cc23)cc1OC	87.9*	0.1	·	4.8	99.2*	91.8*
CC(C)(C)OC(=O)N1Cc2ccccc2C[C@H]1C(=O)NCC(=O)Nc1ccc2c(c1)OCCO2	58.8	-2.3	-2.0	7.2	26.7	7.6
Cc1cc(=O)n2[nH]c(C)c(-c3ccccc3)c2n1	-26.9	0.4	2.4	0.9	·	·
Cc1cc(O)ccc1NC(=O)c1ccccc1	2.6	0.0	1.2	-4.7	·	·

High-throughput results as filed in PubChem BioAssay.
